Where two headings read alike, the source gives them in different places.
Legend:
[1] = test system: catalytic domain of SHP-2 [SHP-2(ΔSH2)]; experiment: PTP activity assay with synthetic pY peptides as substrates, SHP-2; format: biochemical; details: for Km / kcat/KM: same buffer pH 7.4, three or more independent experiments; for Km: mean ± SD
[2] = test system: catalytic domain of SHP-1 [SHP-1(ΔSH2)]; experiment: PTP activity assay with synthetic pY peptides as substrates, SHP-1; format: biochemical; details: for Km / kcat/KM: same buffer pH 7.4, three or more independent experiments; for Km: mean ± SD
catalytic domain of SHP-1 [SHP-1(ΔSH2)], sequence (P29350 244-515 limits assumed, stated change not applied): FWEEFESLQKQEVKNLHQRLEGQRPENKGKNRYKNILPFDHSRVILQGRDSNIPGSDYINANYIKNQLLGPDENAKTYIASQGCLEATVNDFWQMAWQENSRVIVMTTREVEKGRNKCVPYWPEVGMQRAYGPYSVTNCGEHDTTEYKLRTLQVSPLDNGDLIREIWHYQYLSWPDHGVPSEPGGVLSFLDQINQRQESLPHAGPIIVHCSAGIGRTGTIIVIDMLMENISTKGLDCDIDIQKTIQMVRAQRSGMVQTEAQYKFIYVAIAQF

[3] = molecular target: T1, RPTPα (amino acids 224–802) (Homo sapiens, UniProt P18433); experiment: PTP activity assay with synthetic pY peptides as substrates, RPTPα; format: biochemical; details: for Km: same buffer pH 7.4, mean ± SD, three or more independent experiments; for kcat/KM: same buffer pH 7.4, three or more independent experiments
[4] = molecular target: T2, PTP1B (amino acids 1–321) (Homo sapiens, UniProt P18031); experiment: PTP activity assay with synthetic pY peptides as substrates, PTP1B; format: biochemical
T2 sequence (P18031 1-321): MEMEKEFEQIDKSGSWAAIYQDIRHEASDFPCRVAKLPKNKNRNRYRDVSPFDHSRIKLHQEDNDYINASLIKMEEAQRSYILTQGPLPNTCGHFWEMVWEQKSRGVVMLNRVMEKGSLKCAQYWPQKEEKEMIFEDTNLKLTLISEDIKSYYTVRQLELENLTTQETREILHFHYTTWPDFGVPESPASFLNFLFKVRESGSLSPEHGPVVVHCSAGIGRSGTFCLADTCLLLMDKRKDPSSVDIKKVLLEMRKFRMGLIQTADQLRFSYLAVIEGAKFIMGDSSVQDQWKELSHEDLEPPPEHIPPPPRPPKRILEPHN
Procedure, shortened: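 PTP1B catalytic fragment (residues 1–321) expressed in E. coli, quantified by Bradford against BSA. For alanine-scan peptides, kinetic constants came from fitting progress curves to the integrated Michaelis–Menten equation.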

[5] = molecular target: T1, RPTPα (amino acids 224–802); details: literature value, ref [20]; cited from earlier work
[6] = molecular target: T2, PTP1B (amino acids 1–321); details: ref [36], cited from earlier work

Compound | Km ([1]; SHP-2) [µM] | kcat/KM ([1]; SHP-2) [M⁻¹ s⁻¹] | Km ([2]; SHP-1) [µM] | kcat/KM ([2]; SHP-1) [M⁻¹ s⁻¹] | further results
WRKRFpYDWEF | 560 ± 140 | 2300 | 780 ± 640 | 2200 | 
DFEDFpYAA | 23 ± 2 | 1.6e+06 |  |  | 
Ac-FDIDIpYAA-NH2 | 39 ± 5 | 770000 | 13 ± 1 | 2.5e+06 | 
Ac-EIFDFpYAA-NH2 | 54 ± 6 | 480000 | 27 ± 4 | 1.2e+06 | 
Ac-WAGDDpYAA-NH2 | 68 ± 15 | 530000 | 45 ± 5 | 1.3e+06 | higher reactivity to SHP-1 than to SHP-2 (kcat/KM ratio) ([2]; SHP-1 versus SHP-2): 2.5 fold
EADTApYAA |  |  |  |  | Km [3]: 1400 ± 100 µM; kcat/KM [3]: 19000 M⁻¹ s⁻¹
Ac-AAAAApYRHRR-NH2 |  |  |  |  | kcat/KM value [4]: > 10^5 M^−1 s^−1; Km [3]: 2600 ± 200 µM; kcat/KM [3]: 12000 M⁻¹ s⁻¹
Ac-RTLAApYRFQK-NH2 |  |  |  |  | kcat/KM value [4]: 220000 M⁻¹ s⁻¹
Ac-FYDIDpYAA-NH2 | 66 ± 13 | 750000 | 28 ± 2 | 2.4e+06 | 
Ac-ApYpYWTApYAA-NH2 |  |  |  |  | kcat/KM value [4]: 1.51e+07 M⁻¹ s⁻¹
Ac-ARKRIpYAA-NH2 |  |  |  |  | kcat/KM value [4]: > 10^5 M^−1 s^−1; Km [3]: 490 ± 30 µM; kcat/KM [3]: 80000 M⁻¹ s⁻¹
Ac-RTLAApYEEVH-NH2 |  |  |  |  | kcat/KM value [4]: 840000 M⁻¹ s⁻¹
TATEPQpYQPGENL |  |  |  |  | Km [5]: 1070 ± 30 µM; kcat [5]: 9.7 ± 0.2 s⁻¹; kcat/KM [5]: 9100 M⁻¹ s⁻¹
O=P(O)(O)Oc1ccccc1 [Phenyl phosphate, reference compound] |  |  |  |  | kcat/KM [3]: 20 M⁻¹ s⁻¹
ADEDFpYAA | 34 ± 2 | 820000 |  |  | 
Ac-WDEDFpYAA-NH2 | 43 ± 2 | 1.1e+06 |  |  | 
Ac-SASASpYSASA-NH2 | 2300 ± 400 | 18000 | 1990 ± 420 | 13000 | Km [3]: 530 ± 150 µM; kcat/KM [3]: 43000 M⁻¹ s⁻¹
LIEDNEpYTARQGA |  |  |  |  | Km [5]: 770 ± 20 µM; kcat [5]: 8.3 ± 0.2 s⁻¹; kcat/KM [5]: 11000 M⁻¹ s⁻¹

Compound | Km ([1]; SHP-2) [µM] | kcat/KM ([1]; SHP-2) [M⁻¹ s⁻¹] | Km ([2]; SHP-1) [µM] | kcat/KM ([2]; SHP-1) [M⁻¹ s⁻¹] | further results
WDEDFpYRWKF | 210 ± 35 | 340000 | 150 ± 15 | 280000 | 
Ac-RRISTpYAA-NH2 |  |  |  |  | kcat/KM value [4]: > 10^5 M^−1 s^−1; Km [3]: 1200 ± 100 µM; kcat/KM [3]: 41000 M⁻¹ s⁻¹
Ac-SASASpYDWEF-NH2 | 180 ± 7 | 190000 | 48 ± 9 | 250000 | increase of kcat/KM relative to Ac-SASASpYSASA-NH2 ([1]; SHP-2): 10 fold; increase of kcat/KM relative to Ac-SASASpYSASA-NH2 ([2]; SHP-1): 19 fold
AYTEpYTpYAA |  |  | 9.1 ± 1 | 1.9e+06 | 
Ac-AAAAApYEEVH-NH2 |  |  |  |  | kcat/KM [3]: 39000 M⁻¹ s⁻¹
Ac-RTLAApYAAAA-NH2 |  |  |  |  | kcat/KM value [4]: 510000 M⁻¹ s⁻¹
DAEDFpYAA | 28 ± 3 | 1.1e+06 |  |  | 
O=[N+]([O-])c1ccc(OP(=O)(O)O)cc1 [pNPP, reference compound] |  |  |  |  | Km [3]: 2700 ± 300 µM; kcat/KM [3]: 190 M⁻¹ s⁻¹
Ac-AKFEDTpYAA-NH2 |  |  | 58 ± 13 | 340000 | 
TSTEPQpYQPGENL |  |  |  |  | Km [5]: 1160 ± 140 µM; kcat [5]: 8.9 ± 0.5 s⁻¹; kcat/KM [5]: 7700 M⁻¹ s⁻¹
FDEDFpYAA | 31 ± 6 | 1e+06 |  |  | 
Ac-WDEDFpYDWEF-NH2 | 6.3 ± 0.4 | 6.8e+06 | 3.2 ± 0.3 | 2.3e+07 | increase of activity relative to peptide 6 (Ac-WDEDFpYSASA-NH2) ([1]; SHP-2, C-terminal SASA replaced by acidic motif DWEF): 6.2 fold; kcat/KM value ([2]; SHP-1): 2.3e+07 M⁻¹ s⁻¹
Ac-DWEDFpYAA-NH2 | 17 ± 2 | 1.7e+06 |  |  | 
Ac-WDEDFpYSASA-NH2 | 46 ± 10 | 1.1e+06 | 53 ± 10 | 700000 | increase of kcat/KM relative to Ac-SASASpYSASA-NH2 ([1]; SHP-2): 61 fold; higher activity of SHP-2 than of SHP-1 (kcat/KM ratio) ([1]; SHP-2 versus SHP-1): 1.6 fold; kcat/KM [3]: 69000 M⁻¹ s⁻¹; increase of kcat/KM relative to Ac-SASASpYSASA-NH2 ([2]; SHP-1): 54 fold
Ac-AAAApYAAAA-NH2 |  |  |  |  | kcat/KM ([6]; literature value): 1.3 ^b μM^−1 s^−1; kcat/KM value [6]: 1.3e+06 M⁻¹ s⁻¹
Ac-ASSDDpYAA-NH2 |  |  |  |  | kcat/KM [3]: 13000 M⁻¹ s⁻¹
Ac-AVWEFpYpYAA-NH2 |  |  | 7.5 ± 2 | 3.3e+06 | 

Source: paper PMC3074353 (Biochemistry, 2011)
